Screening results: PubChem, several laboratories
Ecoli tolC: E. coli tolC mutant growth inhibition | E. coli BW25113 tolC mutant growth, OD615 | growth inhibition, % at 10 µM (by protocol) | actives 2.2% (n = 65,000) | AID 573;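 active = growth inhibition at or above a cutoff equal to the mean over every tested compound plus 3 SD, cut at about 60% in these data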;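 note: growth measured after 20 h incubation at 37 °C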
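Assay system: tolC-deleted E. coli BW25113. Medium: kanamycin-containing LB broth (50 µg/mL). Dosing: 10 µM final, single dose. Timing: bacterial growth with compound for 20 h at 37 °C. Detection: A615 absorbance measurement. Read-out basis: growth inhibition in percent.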
CYP2C19 act: activators of human cytochrome P450 2C19 | recombinant CYP2C19, luciferin-H EGE luminescence; hits give high values; 0 = fully inhibited enzyme, 1 = untreated enzyme | activation factor at 5 µM | 96,000 tested, under 10 active | AID 1025;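 active = activation factor of at least 2 at 5 µM in the primary screen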;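 note: 0 = wells with 2.5 mM tranylcypromine and 1 = vehicle-only wells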
CYP2C9 inh: blocks human cytochrome P450 2C9 | AID 777 | CYP2C9 Supersomes, luciferin-H conversion, luminescence | actives 20% (n = 96,000) | P11712 | inhibition, % at 5 µM;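 active = blocking of liver enzyme CYP2C9 beyond about 50% at 5 µM, limit read from the data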
Target sequence (P11712 whole entry, looked up): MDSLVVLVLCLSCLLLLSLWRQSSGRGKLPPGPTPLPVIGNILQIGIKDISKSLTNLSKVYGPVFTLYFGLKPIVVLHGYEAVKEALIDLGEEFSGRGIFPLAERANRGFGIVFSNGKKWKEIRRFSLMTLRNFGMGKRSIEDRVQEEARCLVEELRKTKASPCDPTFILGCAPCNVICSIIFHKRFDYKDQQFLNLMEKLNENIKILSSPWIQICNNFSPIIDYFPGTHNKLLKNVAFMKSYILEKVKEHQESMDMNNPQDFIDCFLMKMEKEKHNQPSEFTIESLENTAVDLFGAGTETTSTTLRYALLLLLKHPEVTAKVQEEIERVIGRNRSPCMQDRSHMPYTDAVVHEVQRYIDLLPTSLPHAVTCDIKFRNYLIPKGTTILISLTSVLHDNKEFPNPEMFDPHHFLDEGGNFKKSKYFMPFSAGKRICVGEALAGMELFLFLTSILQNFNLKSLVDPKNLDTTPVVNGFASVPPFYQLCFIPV
CYP2C9 activ: activators of human CYP2C9; recombinant CYP2C9, luciferin-H conversion, luminescence; hits give high values; factor 1 = untreated enzyme, 0 = blocked; activation factor at 5 µM; actives 1.4% (n = 96,000); AID 1024;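 active = activation factor of 2 or more for CYP2C9 at a 5 µM dose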;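 note: 0 = sulfaphenazole-blocked wells and 1 = vehicle-only wells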
CYP2C19 inh: inhibitors of human CYP2C19; CYP2C19 Supersomes, luciferin-H EGE luminescence, 30 min; inhibition, % at 5 µM; actives 21% (n = 96,000); AID 778;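 active = CYP2C19 inhibition above a set limit at 5 µM in the primary screen, cut at about 50% in these data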;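 note: plate controls were negative control wells for no effect and 2.5 mM tranylcypromine positive control for full effect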
Ecoli WT expand: blocks growth of wild type E. coli BW25113 | OD600 absorbance | growth inhibition, % at 100 µM | actives 0.15% (n = 98,000) | AID 710;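 active = growth inhibition above about 50% at one test dose, limit read from the data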;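 note: growth measured after 20 h incubation at 37 °C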
Numbers without * were called inactive; / = not tested or not shown. An excerpt weighted towards active compounds, which were near 29% of everything screened.

SMILES	Ecoli tolC	CYP2C19 act	CYP2C9 inh	CYP2C9 activ	CYP2C19 inh	Ecoli WT expand
O=C(Nc1nc(-c2ccc(Cl)s2)cs1)c1cccs1	11.9	0.5	85.4*	0.1	53.6*	-24.0
CSCCC(NS(=O)(=O)c1ccc2c(c1)oc(=O)n2C)C(=O)NC1CCCCC1 (stereo not drawn)	-5.7	0.3	-8.5	1.1	71.6*	1.0
O=C(Cc1cccs1)N(Cc1ccco1)C1(C(=O)NC2CCCC2)CCCCC1	23.5	0.6	59.9*	0.4	44.6	3.0
CCOC(=O)C1=C(C)N(C)C(C)=C(C(=O)OCC)C1c1cccnc1	-2.7	0.1	83.9*	0.2	86.6*	-2.0
O=C(c1ccc(N2CN(C(=O)c3ccco3)c3nc4ccccc4nc32)cc1)N1CCOCC1	-8.4	0.9	5.1	0.9	13.6	0.0
O=C1CC(C(=O)Nc2nccs2)C(c2ccccc2)O1 (stereo not drawn)	-4.4	0.1	60.2*	0.4	86.9*	/
CC1=C(CC(=O)c2ccc(Cl)cc2)C(=O)c2ccccc2C1=O	/	0.5	44.3	0.6	50.8*	-3.0
Cc1cc(C)cc(N(CC(=O)N2CCN(Cc3ccccc3)CC2)S(=O)(=O)c2c(C)noc2C)c1	-5.3	1.1	-4.4	1	-10.1	-2.0
CC(C)C(NC(=O)C1CCCCC1)C(=O)Nc1ccc2c(c1)OCCO2 (stereo not drawn)	-4.8	0.9	22.8	0.8	12.5	2.0
CC1CCN(C(=O)CSc2nnc(-c3cc4ccccc4cc3O)n2Cc2ccco2)CC1	25.8	0.3	74.4*	0.3	66.7*	-2.0
COc1cccc(=O)c2c(C)n(C)c(C)c12	-1.4	1	9.3	0.9	-0.7	-2.0
O=C(NCCn1ccc2ccccc21)C1CCCCC1	-0.3	/	/	/	/	5.0
CCOC(=O)C1CCN(C(=O)c2oc3ccc(S(=O)(=O)N4CC(C)CC(C)C4)cc3c2C)CC1 (stereo not drawn)	47.7	0.7	34.6	0.7	34.6	-13.0
COc1ccc(C(=O)Nn2cnc3scc(-c4cccs4)c3c2=O)c(O)c1	75.2*	/	/	/	/	-5.0
Cn1nc(C(=O)NC2=NCCS2)ccc1=O	/	1.2	-23.5	1.2	-17.9	2.0
CCOC(=O)c1sc(NC(=O)CSc2nnnn2-c2ccc(C)c(C)c2)nc1C	-4.1	0.8	38.9	0.6	20.4	-14.0
COCCCNC(=O)/C=C/c1ccc(Cl)cc1	/	1.1	-1.7	1	-9.7	7.0
O=C(OCC#CCSc1nc2ccccc2o1)c1ccco1	-5.9	0.3	56.9*	0.4	73.8*	-2.0
COc1cccc(C(=O)Nc2ccc(NC(=O)C3CC3)cn2)c1	-20.0	0.7	13.0	0.9	31.2	-8.0
CN(C)S(=O)(=O)c1ccc(C(=O)N2CCC(c3nc4ccccc4o3)CC2)cc1	-1.4	1	13.6	0.9	0.2	-4.0
Fc1cccc(Cl)c1Cn1nnc2c(-n3ccnc3)ncnc21	22.3	0.1	66.4*	0.3	94.9*	-1.0
O=C(c1ccccc1S(=O)(=O)NCC(O)COc1ccc([N+](=O)[O-])cc1)N1CCCCC1 (stereo not drawn)	/	0.9	9.9	0.9	10.7	7.0
CC(=O)Cc1nsc(NC(=O)C2Cc3ccccc3C(=O)O2)n1 (stereo not drawn)	0.0	1	-5.0	1.1	-3.1	0.0
CCC(C(=O)O)n1nnc(-c2ccc(-c3ccc(OC)cc3)cc2)n1 (stereo not drawn)	30.3	1	28.1	0.7	0.0	-3.0
Cc1ccc(NC(=O)C2CCN(S(=O)(=O)c3c(C)n[nH]c3C)CC2)nc1	-8.2	1.1	-37.9	1.4	-6.3	-2.0
SMILES	Ecoli tolC	CYP2C19 act	CYP2C9 inh	CYP2C9 activ	CYP2C19 inh	Ecoli WT expand
C=C(C)CSc1nnc([C@@H](NC(=O)OC(C)(C)C)C(C)CC)o1 (stereo partly drawn)	0.3	0.2	52.0*	0.5	83.0*	4.0
Cc1cc(NC(=O)COc2ccc(Cl)cc2Cl)n(-c2ccccc2)n1	/	0.3	34.5	0.7	71.2*	-10.0
COc1ccc(S(=O)(=O)c2ccc(O)cc2)cc1	/	0.3	-182.9	2.8*	70.9*	-5.0
C=CCSc1nc(N)c(C#N)c(-c2ccc(C)cc2)c1C#N	18.7	0.6	63.4*	0.4	43.3	-5.0
O=C(/C=C/c1c(Cl)cccc1Cl)Nc1ccncc1	/	0.1	93.1*	0.1	93.7*	-5.0
NC(=S)c1cc2ccc(O)cc2oc1=O	/	0.7	12.9	0.9	29.0	24.0
Oc1ccc(Br)cc1/C=N/n1cnc2ccccc21	3.7	0.9	70.9*	0.3	6.1	2.0
CCn1c(SCC(=O)Nc2nc3ccccc3s2)nnc1-c1ccc(OC)cc1	-4.2	1	2.8	1	-4.8	-17.0
CCN1C2=NCCCN2c2cc(C)c(C)cc21	-1.8	1.1	-10.0	1.1	-13.6	8.0
O=C(NC(C(=O)c1ccccc1)n1cnccc1=O)c1ccccc1 (stereo not drawn)	-8.9	0.9	11.0	0.9	9.5	4.0
CC(OC(=O)CNC(=O)c1ccc2c(c1)OCO2)C(=O)NCCC1=CCCCC1 (stereo not drawn)	-6.7	0.4	40.9	0.6	62.6*	11.0
CCCOC(=O)C1=C(C)NC2=C(C(=O)CCC2)C1c1cccs1 (stereo not drawn)	4.8	0.2	71.4*	0.3	78.2*	-3.0
COc1ccccc1CN1C(=O)CN(C2CCCC2)C(=O)C1c1ccc(F)cc1 (stereo not drawn)	-5.1	0.8	24.1	0.8	21.3	3.0
O=S(=O)(/N=C(/Nc1ccccc1F)c1ccccc1)c1ccccc1	/	0.4	41.2	0.6	62.8*	-2.0
Cc1ccnc(N2CCC(C(=O)Nc3ccc4c(c3)OCO4)CC2)n1	-6.3	0.9	0.9	1	5.1	4.0
O=C(CN1C(=O)C2(OCCCO2)c2ccccc21)NCc1ccccc1	-19.5	0.4	15.0	0.8	63.8*	3.0
COC(=O)Cn1nc(-c2ccc(C)c(S(=O)(=O)N(C)C)c2)c2ccccc2c1=O	13.5	0.8	59.0*	0.4	20.0	-3.0
CCOC(=O)Cc1csc(NC(=O)c2csc(C)c2)n1	14.3	0.8	32.8	0.7	19.9	7.0
CCn1ncc(C2=NOC(C(=O)Nc3cccnc3)C2)c1C (stereo not drawn)	-8.2	0.9	18.1	0.8	10.4	9.0
Cc1ccccc1Cn1c(=O)n(CCCC(=O)NCc2ccco2)c(=O)c2sccc21	/	0.1	93.5*	0.1	89.3*	1.0
COc1ccc(CCNc2nc(N3CCOCC3)nc(N3CCOCC3)n2)cc1OC	-3.2	0.8	5.2	0.9	17.0	1.0
Cn1c2c(c(=O)n(C)c1=O)C1(C(=O)Nc3ccccc31)C(C#N)=C(N)O2 (stereo not drawn)	/	1	12.9	0.9	0.5	3.0
CC1CCN(c2nc(-c3ccccc3)c(C#N)c(=O)[nH]2)CC1	5.7	1	5.8	0.9	0.8	-7.0
O=C(NC1CCCC1)C(c1ccncc1)N(Cc1ccccc1)C(=O)Cc1cccs1 (stereo not drawn)	/	0.4	39.4	0.6	60.8*	1.0
Cc1cccc(-n2c(O)c(C=Nc3c(C)n(C)n(-c4ccccc4)c3=O)c3ccccc3c2=O)n1	-15.4	0.8	36.3	0.6	16.0	-12.0
